pIC50: −log10 of the molar value. Where “and” joins values, the source holds several entries; their conditions need not be identical. Equal entries are not always repeated.
Tests used:
[1] = molecular target: T1, 3-oxo-5-alpha-steroid 4-dehydrogenase 2 (Homo sapiens, UniProt P31213); assay: Inhibitory activity against 5-alpha Reductase-2 on human prostate homogenates from surgically derived benign hyperplastic tissue in experiment 1; assay type: tissue-based, Prostate gland
T1 sequence (P31213 whole entry): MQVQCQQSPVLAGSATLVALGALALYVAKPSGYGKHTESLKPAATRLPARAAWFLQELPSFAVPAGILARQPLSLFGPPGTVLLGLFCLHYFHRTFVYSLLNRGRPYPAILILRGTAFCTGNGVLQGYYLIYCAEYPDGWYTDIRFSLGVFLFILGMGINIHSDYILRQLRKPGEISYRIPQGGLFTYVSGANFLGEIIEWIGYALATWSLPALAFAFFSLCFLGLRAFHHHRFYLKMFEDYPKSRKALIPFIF
Method in brief: (§1)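 Benign hyperplastic human prostate tissue, stored at -80 °C, was homogenized near 0 °C in 50 mM TRIS pH 7.4 with salts, nicotinamide and sucrose, spun at 200g, and the combined supernatants were used. Homogenate (0.1 mg protein) was incubated with 30 nM testosterone (9% [3H]) and 0.3 mM NADPH for 30 min at 37 °C, with the inhibitor added alongside the substrate. Inhibitor range was 10⁻¹⁰–10⁻⁵ M. DHT conversion was read by TLC and scintillation, in duplicate.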

[2] = molecular target: T1, 3-oxo-5-alpha-steroid 4-dehydrogenase 2; assay: Tested against 5 alpha R-2 on human prostate homogenate from surgically derived benign hyperplastic tissue in experiment 1; assay type: tissue-based, Prostate gland; method in brief: as §1
[3] = molecular target: T2, 3-oxo-5-alpha-steroid 4-dehydrogenase 1 (Homo sapiens, UniProt P18405); assay: (§2) Inhibitory activity against human 5-alpha Reductase-1 expressed in DU-145 cells; assay type: cell-based
T2 sequence (P18405 whole entry): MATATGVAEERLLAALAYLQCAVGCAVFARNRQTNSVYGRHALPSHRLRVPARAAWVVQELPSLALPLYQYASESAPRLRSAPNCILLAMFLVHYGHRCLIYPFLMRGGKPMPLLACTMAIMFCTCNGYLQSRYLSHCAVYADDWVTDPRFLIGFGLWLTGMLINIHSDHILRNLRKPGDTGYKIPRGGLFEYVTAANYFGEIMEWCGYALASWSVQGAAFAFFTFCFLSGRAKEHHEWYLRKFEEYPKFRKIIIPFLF
Method in brief: (§3)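 DU-145 cells (passage 60–90) were plated at 100 000 cells/well and left to adhere for 24 h. Inhibitors were prepared in ethanol, diluted in phenol-red-free MEM and tested at five doses, 10⁻⁹–10⁻⁵ M, with 5 nM [3H]androstenedione. After 6 h at 37 °C in 5% CO2, the medium was extracted with ethyl acetate and analysed by TLC and scintillation.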

[4] = molecular target: T1, 3-oxo-5-alpha-steroid 4-dehydrogenase 2; assay: Tested against 5 alpha R-2 on human prostate homogenate from surgically derived benign hyperplastic tissue in experiment 3; assay type: tissue-based, Prostate gland; method in brief: as §1
[5] = molecular target: T1, 3-oxo-5-alpha-steroid 4-dehydrogenase 2; assay: Inhibition against 5 alpha R-2 in human prostate homogenate compared with finasteride in experiment 1; assay type: tissue-based, Prostate gland; method in brief: as §1
[6] = molecular target: T1, 3-oxo-5-alpha-steroid 4-dehydrogenase 2; assay: TInhibitory activity against 5-alpha Reductase-2 on human prostate homogenates from surgically derived benign hyperplastic tissue in experiment 2; assay type: tissue-based, Prostate gland; method in brief: as §1
[7] = molecular target: T1, 3-oxo-5-alpha-steroid 4-dehydrogenase 2; assay: Tested against 5 alpha R-2 on human prostate homogenate from surgically derived benign hyperplastic tissue in experiment 2; assay type: tissue-based, Prostate gland; method in brief: as §1
[8] = molecular target: T1, 3-oxo-5-alpha-steroid 4-dehydrogenase 2; assay: Inhibition against 5 alpha R-2 in human prostate homogenate compared with finasteride in experiment 2; assay type: tissue-based, Prostate gland; method in brief: as §1
[9] = molecular target: T1, 3-oxo-5-alpha-steroid 4-dehydrogenase 2; assay: Inhibition against 5 alpha R-2 in human prostate homogenate compared with finasteride in experiment 3; assay type: tissue-based, Prostate gland; method in brief: as §1
[10] = molecular target: T1, 3-oxo-5-alpha-steroid 4-dehydrogenase 2; assay: Inhibition against 5 alpha R-2 in human prostate homogenate relative to finasteride; assay type: tissue-based, Prostate gland
[11] = molecular target: T1, 3-oxo-5-alpha-steroid 4-dehydrogenase 2; assay: Inhibitory activity against 5-alpha Reductase-2 on human prostate homogenates from surgically derived benign hyperplastic tissue; assay type: tissue-based, Prostate gland; method in brief: as §1
[12] = molecular target: 3-oxo-5-alpha-steroid 4-dehydrogenase 1 (Homo sapiens, UniProt P18405); assay: as §2; assay type: cell-based; method in brief: as §3; remark: listed apart in the source

| SMILES | pIC50 [3] | pIC50 [10] | pIC50 [11] | further results |
| --- | --- | --- | --- | --- |
| CC(C)(C)NC(=O)[C@H]1CC[C@H]2C3=C(CC[C@]12C)N1CCC(=O)C=C1CC3.CC(C)(C)NC(=O)[C@H]1CC[C@H]2C3CCC4=CC(=O)CCN4C3=CC[C@]12C (some centres not stated) | 6.90 |  |  | pIC50 [1]: 7.43; pIC50 [2]: 7.99; pIC50 [4]: 6.82; pIC50 [5]: 8.66 and 8.47; pIC50 [6]: 6.91; pIC50 [7]: 8.14; pIC50 [8]: 8.24 and 8.51; pIC50 [9]: 8.37 |
| C[C@]12CC=C3[C@@H](CCC4=CC(=O)CCN43)C1CC[C@@H]2O.C[C@]12CCC3=C(CCC4=CC(=O)CCN43)C1CC[C@@H]2O (some centres not stated) |  | 8.52 | 5.54 |  |
| C[C@]12CC[C@H]3[C@@H](CCC4CC(=O)C=CN43)[C@@H]1CCC2=O (some centres not stated) |  | 8.62 | 4.34 |  |
| C[C@]12CC[C@H]3[C@@H](CC[C@H]4CC(=O)CCN43)[C@@H]1CCC2=O | < 4.00 | 8.54 | < 4.00 |  |
| C=CC(=O)/C=C1/CCC2=C(CC[C@]3(C)C(=O)CC[C@@H]23)N1.C=CC(=O)/C=C1/CCC2C(=CC[C@]3(C)C(=O)CC[C@@H]23)N1 (some centres not stated) |  | 8.21 | < 4.00 |  |
| C[C@]12CC[C@H]3[C@@H](CCC4=CC(=O)CCN43)[C@@H]1CC[C@@H]2O | 6.39 | 8.57 | 5.38 |  |
| C[C@]12CC[C@H]3[C@@H](CCC4=CC(=O)CCN43)[C@@H]1CCC2=O | 6.52 | 8.46 | 5.36 |  |
| CC(C)(C)NC(=O)[C@H]1CC[C@H]2[C@@H]3CCC4=CC(=O)CCN4[C@H]3CC[C@]12C | 5.95 | 8.26 | 6.34 |  |
| C[C@]12CC=C3[C@@H](CCC4=CC(=O)CCN43)C1CCC2=O.C[C@]12CCC3=C(CCC4=CC(=O)CCN43)C1CCC2=O (stereo in doubt; 4a) |  | 8.47 |  |  |
| C[C@]12CC=C3[C@@H](CCC4=CC(=O)CCN43)C1CCC2=O.C[C@]12CCC3=C(CCC4=CC(=O)CCN43)C1CCC2=O (stereo in doubt; 4a:4b(5:1)) | 6.58 | 8.39 | 5.34 |  |
| C[C@]12CC=C3C4=C(CCC3[C@@H]1CCC2=O)NCCC4=O.C[C@]12CCC3=C(CCC4=C3C(=O)CCN4)[C@@H]1CCC2=O (stereo in doubt; 27b) |  | 8.42 |  |  |
| C[C@]12CC=C3C4=C(CCC3[C@@H]1CCC2=O)NCCC4=O.C[C@]12CCC3=C(CCC4=C3C(=O)CCN4)[C@@H]1CCC2=O (stereo in doubt; 27c) | < 4.00 | 8.21 | < 4.00 |  |
| CC(C)(C)NC(=O)[C@H]1CC[C@H]2[C@@H]3CC[C@H]4NC(=O)C=C[C@]4(C)[C@H]3CC[C@]12C [FINASTERIDE] |  |  | 8.52 | pIC50 [12]: 7.38 |

From ChEMBL document CHEMBL1130410, “19-nor-10-azasteroids: a novel class of inhibitors for human steroid 5alpha-reductases 1 and 2” (J Med Chem, 1997)
